Source: ChEMBL document CHEMBL1765003, “Discovery of (1S,2R,3R)-2,3-dimethyl-2-phenyl-1-sulfamidocyclopropanecarboxylates: novel and highly selective aggrecanase inhibitors” (J Med Chem, 2011)

Legend:
[1] = target: Disintegrin and metalloproteinase domain-containing protein 17 (Homo sapiens, UniProt P78536); test: Inhibition of human recombinant TACE after 60 mins by fluorescence plate reader
How it was run: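 rh-TACE at 80 ng/mL with 10 μM MCA-Pro-Leu-Ala-Gln-Ala-Val-Dpa-Arg-Ser-Ser-Ser-Arg-NH₂, in 100 mM Tris-HCl pH 7.5, 150 mM NaCl, 10 mM CaCl₂, 0.05% Brij-35. Inhibitor preincubated for 15 min at 25 °C. Fluorescence (ex 325/em 405 nm) read at 60 min. IC50 from three linear-range points; mean of ≥2.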

Homo sapiens = species on record: Homo sapiens; test: Selectivity ratio of IC50 for human recombinant MMP14 to IC50 for human recombinant aggrecanase 2
[2] = target: Matrix metalloproteinase-14 (Homo sapiens, UniProt P50281); test: Inhibition of human recombinant MMP14 after 60 mins by fluorescence plate reader
How it was run: (§1)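 Recombinant human enzyme at 20 ng/mL with 10 μM MOCAc-Lys-Pro-Leu-Gly-Leu-A2pr(Dnp)-Ala-Arg-NH₂, in 100 mM Tris-HCl pH 7.5, 150 mM NaCl, 10 mM CaCl₂, 0.05% Brij-35. Enzyme pretreated with inhibitor for 15 min at 25 °C, then substrate added. Fluorescence (ex 325, em 405 nm) read at 60 min. IC50 taken from three points in the linear range; mean of ≥2 determinations.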

Interstitial collagenase = target: T1, Interstitial collagenase (Homo sapiens, UniProt P03956); test: Inhibition of human recombinant MMP1 after 60 mins by fluorescence plate reader; how it was run: as §1
T1 sequence (P03956 whole entry): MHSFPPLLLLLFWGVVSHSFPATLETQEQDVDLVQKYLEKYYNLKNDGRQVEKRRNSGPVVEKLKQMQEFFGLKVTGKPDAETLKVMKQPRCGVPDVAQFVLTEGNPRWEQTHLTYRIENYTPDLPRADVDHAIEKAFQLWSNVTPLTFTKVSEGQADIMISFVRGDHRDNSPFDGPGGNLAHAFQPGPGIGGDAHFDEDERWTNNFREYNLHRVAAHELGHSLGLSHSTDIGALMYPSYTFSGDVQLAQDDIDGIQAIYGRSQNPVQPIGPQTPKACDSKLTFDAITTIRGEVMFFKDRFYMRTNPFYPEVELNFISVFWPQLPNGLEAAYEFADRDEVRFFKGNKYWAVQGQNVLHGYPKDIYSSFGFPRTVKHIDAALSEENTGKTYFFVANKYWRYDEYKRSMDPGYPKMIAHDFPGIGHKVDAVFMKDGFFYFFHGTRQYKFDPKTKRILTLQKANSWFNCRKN

[3] = target: T2, A disintegrin and metalloproteinase with thrombospondin motifs 5 (Homo sapiens, UniProt Q9UNA0); test: Inhibition of human recombinant aggrecanase 2 after 150 mins by fluorescence plate reader
T2 sequence (Q9UNA0 whole entry): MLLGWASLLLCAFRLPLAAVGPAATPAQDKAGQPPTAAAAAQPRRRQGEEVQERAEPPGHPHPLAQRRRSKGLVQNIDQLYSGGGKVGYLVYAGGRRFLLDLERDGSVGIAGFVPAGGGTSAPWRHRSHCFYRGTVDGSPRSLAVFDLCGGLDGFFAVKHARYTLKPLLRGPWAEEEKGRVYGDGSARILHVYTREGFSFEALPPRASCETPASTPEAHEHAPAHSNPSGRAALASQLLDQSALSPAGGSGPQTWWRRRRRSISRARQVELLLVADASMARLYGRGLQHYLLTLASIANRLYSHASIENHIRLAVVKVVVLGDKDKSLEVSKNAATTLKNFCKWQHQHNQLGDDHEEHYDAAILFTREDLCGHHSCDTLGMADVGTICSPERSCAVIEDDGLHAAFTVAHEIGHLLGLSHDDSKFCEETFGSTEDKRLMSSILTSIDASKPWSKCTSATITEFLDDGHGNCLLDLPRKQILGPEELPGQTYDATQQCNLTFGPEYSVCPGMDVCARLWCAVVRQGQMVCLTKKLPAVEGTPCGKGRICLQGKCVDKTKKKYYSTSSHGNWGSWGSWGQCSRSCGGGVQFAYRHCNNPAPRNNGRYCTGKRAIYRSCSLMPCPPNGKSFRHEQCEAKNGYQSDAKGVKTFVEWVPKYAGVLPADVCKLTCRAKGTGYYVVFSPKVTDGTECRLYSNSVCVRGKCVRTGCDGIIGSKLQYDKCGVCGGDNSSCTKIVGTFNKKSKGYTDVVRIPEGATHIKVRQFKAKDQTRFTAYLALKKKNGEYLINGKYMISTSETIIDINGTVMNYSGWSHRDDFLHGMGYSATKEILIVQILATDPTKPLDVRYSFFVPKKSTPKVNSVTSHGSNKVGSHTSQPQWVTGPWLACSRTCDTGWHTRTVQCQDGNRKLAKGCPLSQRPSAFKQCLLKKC

[4] = target: T3, A disintegrin and metalloproteinase with thrombospondin motifs 4 (Homo sapiens, UniProt O75173); test: Inhibition of human recombinant aggrecanase 1 after 150 mins by fluorescence plate reader
T3 sequence (O75173 whole entry): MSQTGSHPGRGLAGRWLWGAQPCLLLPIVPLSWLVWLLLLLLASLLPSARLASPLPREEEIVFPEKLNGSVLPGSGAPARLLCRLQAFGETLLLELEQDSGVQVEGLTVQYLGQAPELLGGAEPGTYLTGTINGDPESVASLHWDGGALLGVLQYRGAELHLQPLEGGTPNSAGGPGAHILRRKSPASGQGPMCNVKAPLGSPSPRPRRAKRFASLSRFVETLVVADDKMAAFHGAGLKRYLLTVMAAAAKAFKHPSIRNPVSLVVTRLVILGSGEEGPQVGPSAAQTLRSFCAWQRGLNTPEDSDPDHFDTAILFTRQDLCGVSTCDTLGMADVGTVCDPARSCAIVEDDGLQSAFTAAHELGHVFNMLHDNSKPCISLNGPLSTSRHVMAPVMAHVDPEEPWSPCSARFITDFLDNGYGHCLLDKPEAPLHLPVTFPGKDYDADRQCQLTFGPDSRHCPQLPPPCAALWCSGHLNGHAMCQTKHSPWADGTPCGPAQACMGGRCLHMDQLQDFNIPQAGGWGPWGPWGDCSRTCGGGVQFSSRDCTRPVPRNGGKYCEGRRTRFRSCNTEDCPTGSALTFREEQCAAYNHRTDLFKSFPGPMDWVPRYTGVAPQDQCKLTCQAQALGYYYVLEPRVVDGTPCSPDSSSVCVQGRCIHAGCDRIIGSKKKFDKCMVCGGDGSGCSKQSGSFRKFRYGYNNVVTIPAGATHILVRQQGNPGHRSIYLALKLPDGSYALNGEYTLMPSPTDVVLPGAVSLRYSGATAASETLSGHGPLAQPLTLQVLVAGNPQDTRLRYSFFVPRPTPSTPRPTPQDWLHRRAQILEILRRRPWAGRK

Disintegrin and metalloproteinase domain-containing protein 17, sequence (P78536 whole entry, the tested form may be a part): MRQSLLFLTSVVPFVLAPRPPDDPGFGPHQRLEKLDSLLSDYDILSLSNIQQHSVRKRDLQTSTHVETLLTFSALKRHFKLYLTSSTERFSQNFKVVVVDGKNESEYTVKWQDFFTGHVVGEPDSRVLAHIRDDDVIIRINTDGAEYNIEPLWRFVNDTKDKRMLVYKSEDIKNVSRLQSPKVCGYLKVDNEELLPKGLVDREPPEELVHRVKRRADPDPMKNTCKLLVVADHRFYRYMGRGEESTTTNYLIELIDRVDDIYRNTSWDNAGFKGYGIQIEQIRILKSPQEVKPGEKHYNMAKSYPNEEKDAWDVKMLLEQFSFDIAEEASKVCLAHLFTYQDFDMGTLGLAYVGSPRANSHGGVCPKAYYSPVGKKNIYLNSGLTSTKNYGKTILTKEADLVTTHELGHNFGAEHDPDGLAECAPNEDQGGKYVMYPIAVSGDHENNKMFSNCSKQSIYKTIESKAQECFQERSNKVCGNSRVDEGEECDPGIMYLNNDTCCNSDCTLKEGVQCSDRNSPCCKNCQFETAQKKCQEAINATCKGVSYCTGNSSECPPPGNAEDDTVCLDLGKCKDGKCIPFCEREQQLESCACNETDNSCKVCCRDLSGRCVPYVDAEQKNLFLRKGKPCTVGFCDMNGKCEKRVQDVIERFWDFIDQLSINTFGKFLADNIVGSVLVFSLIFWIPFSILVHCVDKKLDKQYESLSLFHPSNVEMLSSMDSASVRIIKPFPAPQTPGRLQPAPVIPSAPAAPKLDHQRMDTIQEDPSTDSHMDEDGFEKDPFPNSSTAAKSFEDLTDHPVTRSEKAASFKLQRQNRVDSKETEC

C[C@@H]1[C@H](c2ccccc2)[C@]1(NS(=O)(=O)N1CCN(c2ccc(Cl)cc2)[C@@H](C)C1)C(=O)O
IC50 [1]: > 10000 nM
Ratio IC50 (Homo sapiens): 10
IC50 [2]: 2500 nM
IC50 (Interstitial collagenase): > 10000 nM
IC50 [3]: 47 nM

O=C(NO)[C@@H](NCC1CC1)[C@@H](Cc1cccc(O)c1)C(=O)N[C@H]1c2ccccc2C[C@H]1O
IC50 [4]: 3 nM
IC50 [1]: 430 nM
IC50 [2]: > 10000 nM
IC50 (Interstitial collagenase): > 10000 nM
IC50 [3]: 12 nM

C[C@@H]1CN(S(=O)(=O)N[C@@]2(C(=O)O)[C@H](C)[C@@H]2c2ccccc2)CCN1c1cc(C(F)F)on1
IC50 [1]: > 10000 nM
Ratio IC50 (Homo sapiens): 200
IC50 [2]: 5400 nM
IC50 (Interstitial collagenase): > 10000 nM
IC50 [3]: 27 nM

C[C@@H]1CN(S(=O)(=O)N[C@@]2(C(=O)O)[C@H](C)[C@@H]2c2ccccc2)CCN1c1ccc(Cl)cc1
IC50 [1]: > 10000 nM
Ratio IC50 (Homo sapiens): 10
IC50 [2]: 2100 nM
IC50 (Interstitial collagenase): > 10000 nM
IC50 [3]: 37 nM
